# ADAM10 inh: inhibitors of human ADAM10; recombinant ADAM10, EDANS/DABCYL FRET peptide cleavage, 3 h; O14672; hit rate 0.62% among 370,000; inhibition, % at 7 µM;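 active = inhibition above a per-campaign cutoff equal to the mean of compounds falling between control-based bounds plus 3 SD, cut at about 20% in these data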;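 also: 0% = DMSO wells while the 100% control is not disclosed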
# Target sequence (O14672 214-748 limits assumed): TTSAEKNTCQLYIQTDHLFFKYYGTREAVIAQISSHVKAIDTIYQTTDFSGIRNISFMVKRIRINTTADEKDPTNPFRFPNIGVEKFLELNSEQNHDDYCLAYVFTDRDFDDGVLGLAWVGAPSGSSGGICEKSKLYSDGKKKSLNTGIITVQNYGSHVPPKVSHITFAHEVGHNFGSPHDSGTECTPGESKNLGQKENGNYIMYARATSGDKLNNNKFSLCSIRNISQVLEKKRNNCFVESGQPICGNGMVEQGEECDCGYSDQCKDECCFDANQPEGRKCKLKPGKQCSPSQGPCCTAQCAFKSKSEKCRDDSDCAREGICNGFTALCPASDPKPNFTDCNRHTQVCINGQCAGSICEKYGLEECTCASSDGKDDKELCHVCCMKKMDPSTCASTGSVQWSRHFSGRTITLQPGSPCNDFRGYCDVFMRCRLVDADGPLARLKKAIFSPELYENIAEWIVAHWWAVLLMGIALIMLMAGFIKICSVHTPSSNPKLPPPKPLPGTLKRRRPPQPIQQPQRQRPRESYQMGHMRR
# aDG glyco act: alpha-DG glycosylation activation; Pro5-aDG cells, alpha-DG glycosylation AlphaScreen (IIH6); 0% Pro5, 100% B10-LARGE cell signal; activation, % at 10 µM; hit rate 0.22% among 360,000;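 active = activation of at least 8% versus controls, or a plate z-score of at least 8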;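 also: Pro5 are CHO cells carrying HIG-tagged alpha-DG that lacks glycosylation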
# MPTP inh: inhibitors of mitochondrial permeability transition pore; isolated mouse mitochondria, Ca2+ swelling absorbance, 30 min; hit rate 1.4% among 360,000; inhibition, % at 10 µM; AID 602449;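 active = inhibition of 50% or more, scaled per plate between neutral and stimulator controls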;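 also: 0% = DMSO wells given calcium and 100% = 1 mM EGTA wells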
# ADAM17 inh: inhibitors of human ADAM17. recombinant ADAM17, EDANS/DABCYL FRET peptide cleavage. inhibition, % at 6.95 µM. hit rate 0.83% among 370,000. AID 720648;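 active = inhibition above the mean of compounds lying between control limits plus 3 SD, set per campaign, cut at about 8.5% in these data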;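 also: 0% = DMSO-only wells as the low control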
# Lipid droplet: modulators of hepatic lipid droplet formation; AML12 mouse hepatocytes, oleate lipid droplets, BODIPY imaging; inhibition, % at 6.5 µM; hit rate 0.4% among 240,000;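 active = lipid droplet intensity inhibited by at least 50%, with more than 500 cells counted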
#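 Test system: AML12 hepatocytes (mouse); reagent: oleate loading, 100 µM; dosing: one dose, 6.5 µM compound; incubation: overnight exposure; signal: fluorescence imaging, 20x objective, two fields per well; read-out basis: % inhibition of corrected integrated BODIPY droplet signal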
# V-ATPase pHluor: alters yeast V-ATPase proton transport; hit rate 0.37% among 350,000; AID 504577; S. cerevisiae, pHLuorin cytosolic pH fluorescence; response, % at 10 µM; in the data active = response mostly above about 7.3%, no sharp cut-off; inactive = mostly below about 5.4%; also: actives read high
# ADAM10 confirm: confirmation of inhibitors of human ADAM10. shares compounds with ADAM10 inh. ADAM10 QFRET peptide cleavage, EDANS fluorescence. inhibition, % at 6.95 µM. hit rate 1% among 2,100;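 active = inhibition above about 20% chosen separately for each screening run, limit read from the data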;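 also: 0% = DMSO wells and 100% = marimastat wells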
# ADAM17 counter: counter-screen for ADAM10 exosite inhibitors: inhibitors of human ADAM17; hit rate 0.5% among 2,100; AID 743214; shares compounds with ADAM10 inh; inhibition, % at 6.95 µM; ADAM17 QFRET peptide cleavage, EDANS fluorescence;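 active = mean triplicate inhibition above the solvent-only control wells' mean plus 3 SD, cut at about 12% in these data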;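 also: 0% = DMSO wells and 100% = marimastat wells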
# ADAM10 ctr: counter-screen for ADAM17 exosite inhibitors: inhibitors of human ADAM10 | shares compounds with ADAM17 inh | recombinant ADAM10, EDANS/DABCYL FRET peptide cleavage, 3 h | inhibition, % at 6.95 µM | hit rate 47% among 2,900;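 active = mean inhibition over the triplicate runs exceeds the activity threshold set in the earlier primary screen, cut at about 20% in these data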;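 also: 0% = DMSO wells and 100% = marimastat wells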
# ADAM17 confirm: human ADAM17 inhibition, confirmation; hit rate 65% among 2,900; inhibition, % at 6.95 µM; shares compounds with ADAM17 inh; recombinant ADAM17, EDANS/DABCYL QFRET peptide cleavage;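 active = mean inhibition across replicates above the hit cutoff set in the primary screen, cut at about 8.5% in these data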;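 also: 0% = DMSO wells and 100% = marimastat wells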
# Starred values were filed as active, the others as inactive; · = no result shown. In the library only some 3.1% were active in any assay of this set; here they are far more common.
SMILES,ADAM10 inh,aDG glyco act,MPTP inh,ADAM17 inh,Lipid droplet,V-ATPase pHluor,ADAM10 confirm,ADAM17 counter,ADAM10 ctr,ADAM17 confirm
CN1C(=O)CCS(=O)(=O)C1c1ccc(Cl)cc1 (stereo not given),-2,·,·,1,·,·,·,·,·,·
Nc1ccc(N2CCN(Cc3ccccc3Cl)CC2)c(Cl)c1,22*,0,-2,3,-6,-3,3,1,·,·
COC(=O)C1=C(c2ccc(-c3ccccc3)c(F)c2)C[C@@H]2CC[C@H]1N2C(=O)NCCOc1ccc(OC)cc1,40*,1,0,22*,·,2,5,2,21*,12*
O=C(Nc1ccccc1)c1c(O)[nH]c(=O)[nH]c1=O,-5,0,-1,1,·,0,·,·,·,·
COC(=O)C1=C(c2ccc(F)cc2OCc2ccccc2)C[C@@H]2CC[C@H]1N2C(=O)NCc1cccc(C(F)(F)F)c1,24*,1,0,16*,·,0,7,2,19,13*
COc1ccc(-n2nnnc2C(c2ccccc2OC(F)(F)F)N2CCC(n3c(=O)[nH]c4ccccc43)CC2)cc1 (stereo not given),30*,0,1,10*,·,·,7,2,34*,20*
CCOc1cc(CNCCc2c[nH]c3ccccc23)cc(Cl)c1OCC,27*,0,32,14*,2,-2,0,0,3,1
C=CCn1c(O)c(C(C)=Nc2ccc(N(CC)CC)cc2)c(=O)[nH]c1=O,6,0,6,3,-3,-1,·,·,·,·
N#Cc1ccc2nc(-c3ccc(CN4CCC(n5c(=O)[nH]c6cc(Cl)ccc65)CC4)cc3)c(-c3ccccc3)nc2c1,0,·,·,3,·,·,·,·,·,·
Cc1cc(N=Nc2ccccc2C)ccc1N,23*,0,4,6,·,-2,2,0,·,·
CC(C)C(CN1CCC(C)(c2cccc(O)c2)[C@@H](C)C1)NC(=O)C1Cc2ccc(O)cc2CN1 (stereo not given in full),-5,·,·,-2,·,·,·,·,·,·
O=C(Nc1ccccc1)N1Cc2cc(Br)ccc2-n2nncc2C1,-9,·,·,-2,·,·,·,·,·,·
COC(=O)C1=C(c2ccc(F)cc2OCc2ccccc2)C[C@@H]2CC[C@H]1N2C(=O)NCc1ccc(N(C)C)cc1,20*,0,0,9.7*,·,-2,7,3,14,7
N=c1c2c(-c3ccccc3)c(-c3ccccc3)n(Cc3ccccc3)c2ncn1C1CCC(O)CC1 (stereo not given),1,·,·,0,·,·,·,·,·,·
O=C(CNC(=O)OCc1ccccc1)Nc1ccc(Br)cc1C(=O)c1ccccc1,20*,0,4,8,·,12,6,2,·,·
CCOC(=O)C(O)(c1ccc(N(CC)S(=O)(=O)c2ccccc2)cc1)C(F)(F)F (stereo not given),27*,0,1,14*,·,-1,0,0,12,5
CCOc1c(Cl)cc(CNCCc2c[nH]c3ccccc23)cc1OC,10,0,6,5,-1,2,·,·,·,·
O=C1C=CC(=O)C2C1C1(Cl)C(Cl)=C(Cl)C2(Cl)C1(Cl)Cl (stereo not given),27*,0,2,9,·,1,7,3,·,·
CCN1CCN(c2nc([N+](=O)[O-])nn2C)CC1,-4,0,0,-3,-17,-2,·,·,·,·
O=C(O)COc1ccc(Cl)cc1Cl,0,0,0,-2,·,-2,·,·,·,·
NC(Cc1ccccc1)[P+](=O)O (stereo not given),-4,·,·,-3,·,·,·,·,·,·
COC(=O)C1=C(c2ccccc2OCc2ccccc2)C[C@@H]2CC[C@H]1N2C(=O)NCc1ccc(N(C)C)cc1,14,0,0,5,·,1,·,·,·,·
CC(=O)N1c2ccccc2C(c2ccccc2)=NCC1C(=O)NCc1ccccc1 (stereo not given),-3,·,·,-1,·,·,·,·,·,·
COC(=O)C1=C(c2cccc(OCc3ccccc3)c2)C[C@@H]2CC[C@H]1N2C(=O)NCCOc1ccc(OC)cc1,26*,0,-3,10*,·,-6,6,2,19,14*
CCOC(=O)c1c(C)n(Cc2ccccc2)c2ccc(OCC(O)Cn3nc(C)cc3C)cc12 (stereo not given),33*,0,2,12*,-40,4,9,3,·,·
SMILES,ADAM10 inh,aDG glyco act,MPTP inh,ADAM17 inh,Lipid droplet,V-ATPase pHluor,ADAM10 confirm,ADAM17 counter,ADAM10 ctr,ADAM17 confirm
Cc1cc(N2CCNC[C@@H]2C)ccc1N1CC[C@@H](O)C1,-5,·,·,-2,·,·,·,·,·,·
COC(=O)C1=C(c2ccc(F)cc2OCc2ccccc2)C[C@@H]2CC[C@H]1N2C(=O)NCCc1ccc(F)cc1,27*,1,-1,11*,·,2,9,2,29*,13*
COc1ccc(-n2nnnc2C(c2ccccc2OC(F)(F)F)N2CCC3(CC2)C(=O)NCN3c2ccccc2)cc1 (stereo not given),25*,0,5,9.4*,·,·,7,2,31*,15*
Cc1ccc(NP(=O)(Oc2ccccc2F)Oc2ccccc2F)cc1C,26*,1,-4,9.6*,-46,6,8,2,23*,12*
Cc1c(C(=O)c2cccc3ccccc23)c2cccc3c2n1[C@H](CN1CCOCC1)CO3,20*,0,-1,5,·,5,6,1,·,·
CCC(c1nnnn1-c1ccc(OC)cc1)N1CCC(n2c(=O)[nH]c3ccccc32)CC1 (stereo not given),2,0,-2,2,·,·,·,·,·,·
N#Cc1ccc(NC(=S)N2Cc3ccc(Br)cc3-n3nncc3C2)cc1,-9,·,·,0,·,·,·,·,·,·
CCC(C)C1NC(=O)C(NC(=O)C(CC(C)C)N(C)C(=O)C2CCCN2C(=O)C(C)O)C(C)OC(=O)C(Cc2ccc(OC)cc2)N(C)C(=O)C2CCCN2C(=O)C(CC(C)C)NC(=O)[C@H](C)C(=O)[C@H](C(C)C)OC(=O)CC1O (stereo not given in full),26*,0,-1,12*,·,4,0,-1,2,5

# Screening data (PubChem)
